# Screens from PubChem.
# This is a sample that favours compounds with a hit; in the whole collection about 2.4% have one here.
# TDP2 inh – blocks human TDP2 phosphodiesterase activity; recombinant TDP2, T5PNP hydrolysis, p-nitrophenol absorbance 415 nm; inhibition, % at 12.8 µM; actives 0.34% (n = 370,000); AID 720702;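 active = inhibition above the mean of all tested compounds plus 3 SD, set per campaign, cut at about 25% in these data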;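 note: 0% = DMSO with enzyme and 100% = buffer with substrate but no TDP2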
#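 System – recombinant human TDP2 · Quantity – TDP2 enzyme at 120 nM final · Doses – single concentration, 12.8 µM nominal, with 1% DMSO · Incubation – 2 h at 37 °C · Measured by – epi absorbance of p-nitrophenol freed from T5PNP by hydrolysis · Read-out – % inhibition relative to enzyme-containing and enzyme-free wells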
# PAD4 inh – PAD4 (human) enzyme inhibition; Q9UM07; recombinant PAD4, RCA probe fluorescence polarization; inhibition, % at 6.36 µM; actives 0.41% (n = 330,000); AID 485272;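 active = percent inhibition above a cutoff equal to the mean of all tested compounds plus 3 SD, cut at about 15% in these data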;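 note: 0% = PAD4 with RCA probe and DMSO and 100% = probe without PAD4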
# Apaf-1 inh – blocks human Apaf-1 apoptosome activity; reconstituted apoptosome caspase-3 activity, DEVD-Rh110 fluorescence; inhibition, % at 20 µM; actives 0.71% (n = 330,000); AID 489030; active = inhibition of at least 40% at 20 µM;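 note: plate controls were DMSO wells for no effect and DEVD-CHO caspase inhibitor wells for full effect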
#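 System: reconstituted apoptosome with Apaf-1, cytochrome c, caspase-9, procaspase-3, dATP; Signal: Rh110 fluorescence intensity; Schedule: 30 min compound preincubation, 50 min activation, room temperature; Reagent: cytochrome c trigger plus (Z-DEVD)2-Rh110 caspase-3 substrate.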
# GSTO1 inh – GSTO1 inhibition, counter-screen for RBBP9 inhibitors | P78417 | actives 1.1% (n = 300,000) | inhibition, % at 5.96 µM | recombinant GSTO1, activity-based probe fluorescence polarization;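 active = inhibition above the campaign mean inhibition plus 3 SD, cut at about 35% in these data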;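 note: 0% = GSTO1-1 with DMSO and 100% = wells lacking GSTO1-1 enzyme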
# TCR CD3 inh – blocks the human TCR-CD3 interaction. AID 651800. TAMRA-labeled TCR probe fluorescence, biochemical. inhibition, % at 9.4 µM. actives 0.37% (n = 360,000); in the data active = inhibition above about 19%;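 note: recombinant mutant TCR 2C K166C tagged with TAMRA read by polarization; 0% = receptor in buffer alone and 100% = receptor with positive control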
# SIAE primary – blocks human sialic acid acetylesterase; Q9HAT2; SIAE FP-Rh probe binding, fluorescence polarization; inhibition, % at 9.66 µM; actives 0.69% (n = 370,000); AID 1053197;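 active = inhibition above a cutoff: mean of compounds within the control limits plus 3 SD of those, cut at about 17% in these data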;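 note: 0% = plate median of compound wells and 100% = probe without SIAE protein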
# Apaf-1 inh conf – confirmation of Apaf-1 inhibitors | inhibition, % at 20 µM | actives 25% (n = 1,800) | reconstituted apoptosome, caspase-3 DEVD-Rh110 fluorescence | shares compounds with Apaf-1 inh;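 active = mean inhibition of at least 40% at 20 µM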;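 note: plate controls were DMSO wells for no effect and DEVD-CHO caspase inhibitor control wells for full effect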
# Rh110 interf inh – counter-screen for Apaf-1 inhibitors: fluorescence interference; shares compounds with Apaf-1 inh; Rh110 fluorescence interference, quenched caspase reaction; activation (fluorescence interference), % at 20 µM; 1,800 tested, under 10 active;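 active = signal rise of 40% or more at 20 µM, treated as a fluorescence artifact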
# Apaf1 inh interf – shows fluorescence interference in the Apaf-1 inhibitor assay format; shares compounds with Apaf-1 inh; fluorescence interference counterscreen, Apaf-1 assay format; IC50, µM; 460 tested, under 10 active; AID 588538; call rule not given here
# * marks the source's active call; other numbers are inactive results; x = no result shown.
SMILES,TDP2 inh,PAD4 inh,Apaf-1 inh,GSTO1 inh,TCR CD3 inh,SIAE primary,Apaf-1 inh conf,Rh110 interf inh,others
COc1cc2c(cc1OC)C(c1ccccc1)N(S(C)(=O)=O)CC2 (stereo not given),4.4,-2.4,-4.7,-5.1,4.8,3.9,x,x,
COC(=O)C1=C(C)N(CC2CC2)C(=NCc2cccc(Cl)c2)N[C@H]1c1ccccc1,3.8,0.9,7.5,7.0,-3.5,4.1,x,x,
COc1cccc(-c2sc3ccccc3c2-c2ccc(OCCN(C)C)cc2)c1,-9.0,-0.9,75.5*,x,-3.6,6.7,20.2,6.8,
CC[C@@H](C)[C@@H]1CN([C@@H](C)CN2CCC[C@H]2CN2C(N)=NC[C@H]2CC(C)C)C(=N)N1CCc1ccc(Cl)c(Cl)c1,-5.9,-2.8,51.8*,x,-1.0,9.0,1.8,2.6,
CCc1ccc(OC2=NS(=O)(=O)c3ccccc32)cc1,1.5,x,x,x,0.9,13.8,x,x,
COC(=O)c1ccc2c(=O)n(CCCCCC(=O)N3CCN(c4ccccc4)CC3)c(=O)[nH]c2c1,15.0,-3.8,47.3*,-2.4,-5.1,4.3,12.3,3.9,
CCOC(=O)N1CCN(c2c(NCCN3CCCCC3CC)c(=O)c2=O)CC1 (stereo not given),0.9,-3.1,6.7,2.5,1.4,1.7,x,x,
CCOc1ccc(/C=N/Nc2cc(C)nc(N3CCOCC3)n2)cc1,-5.8,0.1,-7.6,0.3,-4.8,-3.2,x,x,
Cc1cc2ccc3ccccc3c2cc1CN(C)C,-3.3,4.2,-8.4,-4.8,-2.9,1.0,x,x,
C[C@H](CO)N1C[C@H](C)[C@@H](CN(C)Cc2ccc(Oc3ccccc3)cc2)Oc2c(NC(=O)C3CC3)cccc2C1=O,3.5,-0.1,43.4*,x,5.8,-3.2,22.2,-4.5,
Cc1ccc(-c2nn3c(C)nnc3c3ccccc23)cc1S(=O)(=O)NCc1ccco1,-0.4,0.5,43.5*,-6.5,9.9,3.0,61.2*,4.8,Apaf1 inh interf=>100
CC(C)(C)N1C(=O)c2ccc(C(=O)O)cc2C1=O,-5.1,0.7,19.3,1.8,5.0,6.6,x,x,
CC(C)Cc1cc(C(=O)N2CCC(N3CCC(C(=O)N4CCCC4)CC3)CC2)n[nH]1,2.4,-4.1,-8.3,-0.2,0.7,-1.1,x,x,
CC(CC(=O)O)CC(=O)N1CCN(S(=O)(=O)c2cccs2)CC1 (stereo not given),4.6,-1.3,-8.7,1.1,-9.8,11.2,x,x,
CC(C)(C)c1ccc(C(O)CCCN2CCC(C(O)(c3ccccc3)c3ccccc3)CC2)cc1 (stereo not given),-10.9,-2.9,52.9*,2.9,9.4,1.9,16.2,3.2,
COC(=O)C1=C(C)N(Cc2ccccc2)C(=NCc2ccccc2)N[C@H]1c1ccccc1,1.2,-2.9,47.2*,x,-5.2,0.0,13.4,18.5,
CC(C)C(C(=O)O)N1C(=O)/C(=C/c2cccn2C)SC1=S (stereo not given),-3.4,-5.1,x,-7.5,5.6,-2.5,x,x,
COc1ccc(-c2sc3ccccc3c2-c2ccc(OCCN3CCCCC3)cc2)cc1,-5.2,-2.6,54.9*,x,2.3,4.2,15.7,4.9,
COc1ccc(CNC[C@@H](CCCCN(C)Cc2ccc(OC)cc2)N2C[C@H](c3ccccc3)N(CCc3ccc(Cl)c(Cl)c3)C(=O)C2=O)cc1,x,-5.4,49.3*,-2.4,x,x,51.0*,7.1,Apaf1 inh interf=>100
CCOc1ccc(NS(=O)(=O)c2ccc(C(=O)N(CC)CC(=O)NCc3cccs3)cc2)cc1,-9.4,-0.4,61.2*,5.7,8.8,3.4,29.0,-3.1,
COc1ccc2sc(-c3ccccc3OC)c(-c3ccc(OCCN(C)C)cc3)c2c1,-3.2,-2.5,65.0*,x,2.6,3.0,17.6,13.1,
C=CCn1c(N)c(C(=O)OCCC)c2nc3ccccc3nc21,6.3,-11.1,5.5,28.8,-5.5,-4.4,x,x,
O=C1CC(Nc2ccc3ccccc3c2)C(=O)N1Cc1ccccc1 (stereo not given),-6.8,1.2,19.2,-4.4,3.9,-4.1,x,x,
Cc1noc(C)c1COc1ccccc1C(=O)N1CCN(c2cccc(Cl)c2)CC1,5.6,-0.7,51.8*,x,2.0,5.8,34.7,8.4,
C=CC[C@@H](Cc1ccc(F)cc1)C(=O)OC[C@@H]1CCCN1C(=O)[C@@H](CC=C)CC(=O)N[C@@H](CO)Cc1ccccc1,-2.4,-2.5,40.4*,x,2.3,5.0,17.8,11.2,
SMILES,TDP2 inh,PAD4 inh,Apaf-1 inh,GSTO1 inh,TCR CD3 inh,SIAE primary,Apaf-1 inh conf,Rh110 interf inh,others
COc1ccc(N(CC(=O)Nc2ccc(C)cn2)S(=O)(=O)c2c(C)nn(C)c2C)cc1,-1.1,0.5,-4.3,7.7,0.4,-1.9,x,x,
O=C(CCn1c2c(c3ccccc31)CCCC2)NNC(=O)c1ccc([N+](=O)[O-])cc1,-3.4,2.5,80.9*,3.2,7.7,10.5,85.2*,6.9,Apaf1 inh interf=>100
CCN(CC)CCN(C(=O)c1ccc(C(=O)c2ccccc2)cc1)c1nc2ccc(OC)cc2s1,9.0,1.5,44.5*,5.8,-0.6,2.5,14.9,-5.2,
COc1ccccc1NC(=O)COc1ccc2c(c1)OCO2,-2.0,0.8,12.0,7.7,7.1,1.9,x,x,
COc1ccc(NC(=O)C2(C)Cc3c(-c4ccccc4)ccnc3O2)cc1OC (stereo not given),-8.9,x,x,x,5.9,-2.3,x,x,
CCOC(=O)[C@@H]1[C@H]2COc3ccccc3[C@H]2N2C(=O)N(c3cccc(F)c3)C(=O)[C@]12C,4.6,6.0,4.6,-0.1,-6.8,4.0,x,x,
CCCCCc1cc(=O)oc2c(C(CCN3CCCC3)c3ccc(N(C)C)cc3)c(OC)cc(OC)c12 (stereo not given),-12.0,4.1,45.2*,2.1,1.6,10.8,36.7,13.1,
COc1ccc(S(=O)(=O)N2CCCCCC2)cc1C(=O)N(C)Cc1c(F)cccc1Cl,-8.5,3.7,42.6*,x,-10.4,6.2,31.1,3.9,
Cc1ccc(C2Nc3ccc4ccccc4c3C3=C2C(=O)CC(C)(C)C3)o1 (stereo not given),x,2.2,-2.8,-6.8,x,x,x,x,
C=CC[C@@H](Cc1ccc(F)cc1)C(=O)OC[C@H]1CCCN1C(=O)[C@H](CC=C)CC(=O)N[C@H](CO)Cc1ccccc1,-19.6,-8.9,31.2,x,-4.1,-1.5,x,x,
O=C(Nc1ccc(F)c(F)c1)C1=COCCO1,0.9,4.7,-0.3,3.6,4.5,-1.1,x,x,
CCN(CC)CCOC(=O)c1ccc(N/C=C(/C#N)c2nc(-c3ccc(OC)c(OC)c3)cs2)cc1,12.3,-4.8,55.3*,7.5,-11.0,-10.5,67.3*,11.9,Apaf1 inh interf=>100
